Results: ChEMBL document CHEMBL1144895, “Synthesis and anticonvulsant activity of novel bicyclic acidic amino acids” (J Med Chem, 2003)

How the values were obtained:
Mus musculus [1] = experiment: In vivo anticonvulsant activity determined as icv dose that blocked 3,5-DHPG induced clonic seizures induced in DBA/2 mice; format: functional; details: central
Mus musculus [2] = experiment: In vivo anticonvulsant activity determined as icv dose that blocked 3,5-DHPG induced tonic seizures induced in DBA/2 mice after; format: functional; details: central
Mus musculus [3] = experiment: In vivo anticonvulsant activity determined as icv dose that blocked NMDA-induced tonic seizures induced in DBA/2 mice after ip administration; format: functional
Procedure, shortened: (§1)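 DBA/2 mice, n = 10 per group, were dosed with drug in DMSO buffered to pH 7.3–7.7, then given icv NMDA: 18.7 nmol/mouse for tonic extension or 1.9 nmol/mouse for clonic seizures. ED50 by Litchfield–Wilcoxon, 95% confidence limits.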

Mus musculus [4] = experiment: In vivo anticonvulsant activity determined as icv dose that blocked clonic seizures induced by audiogenic stimuli in DBA/2 mice after pretreatment with D-serine; format: functional; details: central
Mus musculus [5] = experiment: In vivo anticonvulsant activity determined as icv dose that blocked tonic seizures induced in DBA/2 mice by audiogenic stimuli; format: functional; details: central
Procedure, shortened: (§2)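 Male DBA/2 mice (6–12 g, 22–26 days old) received icv drug or vehicle (10 μL, 1 mm anterior to bregma, 1 mm lateral, 3 mm depth) under light ether anaesthesia. Drug was dissolved in DMSO, pH 7.3–7.7 with phosphate buffer. 45 min later, 110 dB bell for 60 s; wild running, clonus, tonic extension scored.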

Mus musculus [6] = experiment: In vivo anticonvulsant activity determined as icv dose that blocked tonic seizures induced by audiogenic stimuli in DBA/2 mice after pretreatment with D-serine; format: functional; details: central
Mus musculus [7] = experiment: In vivo anticonvulsant activity determined as icv dose that blocked NMDA-induced clonic seizures induced in DBA/2 mice; format: functional; details: central; procedure, shortened: as §1
Mus musculus [8] = experiment: In vivo anticonvulsant activity determined as icv dose that blocked clonic seizures induced in DBA/2 mice by audiogenic stimuli; format: functional; details: central; procedure, shortened: as §2
Glutamate NMDA receptor = experiment: In vitro binding affinity for rat cortical membrane N-methyl-D-aspartate glutamate receptor determined using [3H]CPP as radioligand
Rattus norvegicus [9] = species on record: Rattus norvegicus; experiment: Antagonist activity tested in rat cortical slice model; format: functional
Procedure, shortened: (§3)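 Rat cortical slice model; compounds tested up to 1000 μM both as agonists and as antagonists. Antagonism measured against responses to NMDA (10 μM), AMPA (5 μM) or KA (5 μM), agonist applied for a further 90 s.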

Mus musculus [10] = experiment: In vivo anticonvulsant activity determined as ip dose that blocked tonic seizures induced in DBA/2 mice by audiogenic stimuli; format: functional
Procedure, shortened: (§4)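 Male DBA/2 mice (6–12 g, 22–26 days old) given drug or vehicle ip (DMSO, pH 7.3–7.7 with phosphate buffer). After 45 min, a 110 dB sound for 60 s or until clonus; seizures scored (wild running, clonic, tonic, respiratory arrest).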

Rattus norvegicus [11] = species on record: Rattus norvegicus; experiment: Agonist activity tested in rat cortical slice model; format: functional; procedure, shortened: as §3
Mus musculus [12] = experiment: In vivo anticonvulsant activity determined as ip dose that blocked tonic seizures induced by audiogenic stimuli in DBA/2 mice after pretreatment with D-serine; format: functional
Procedure, shortened: (§5)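 DBA/2 mice pretreated with D-serine (300 nmol/mouse, icv) 30 min […], then tested for audiogenic seizures (110 dB sound, clonic/tonic phases scored).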

Mus musculus [13] = experiment: In vivo anticonvulsant activity determined as ip dose that blocked clonic seizures induced by audiogenic stimuli in DBA/2 mice after pretreatment with D-serine; format: functional; procedure, shortened: as §5
Mus musculus [14] = experiment: In vivo anticonvulsant activity determined as ip dose that blocked clonic seizures induced in DBA/2 mice by audiogenic stimuli; format: functional; procedure, shortened: as §4
[15] = biological target: T1, Metabotropic glutamate receptor 4 (Rattus norvegicus, UniProt P31423); experiment: Activity tested at cloned rat Metabotropic glutamate receptor 4 expressed in Chinese Hamster Ovary (CHO) cells; format: functional, cell-based
Procedure, shortened: (§6)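 Cloned rat mGluR1α, mGluR2, mGluR4a or mGluR5a stably expressed in CHO cell lines; cells maintained and tested by a previously described procedure.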

[16] = biological target: Metabotropic glutamate receptor 2 (Rattus norvegicus, UniProt P31421); experiment: Activity tested at cloned rat mGluR2 receptor expressed in Chinese Hamster Ovary (CHO) cells; format: functional, cell-based
Procedure, shortened: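 Rat mGluR2 stably expressed in CHO cells, with cells maintained and tested as described in an earlier report. Agonism was assessed directly. Antagonism was assessed against a response to 30 μM Glu, with test compound at 1 mM.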

[17] = biological target: T2, Glutamate receptor ionotropic, AMPA (Rattus norvegicus, UniProt P19490+P19491+P19492+P19493); experiment: Binding affinity of compound was determined against Ionotropic glutamate receptor AMPA receptor, using radioligand [3H]- AMPA; format: protein-complex assay
[18] = biological target: Glutamate receptor ionotropic, kainate; experiment: In vitro binding affinity for rat cortical membrane KA receptor determined using [3H]KA as radioligand
Mus musculus [19] = experiment: In vivo anticonvulsant activity determined as ip dose that blocked 3,5-DHPG induced tonic seizures induced in DBA/2 mice; format: functional
Procedure, shortened: (§7)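 DBA/2 mice (n = 10 per group) given agent ip at 10–100 μmol/kg 15 min before icv DHPG (1.5 μmol); seizure-related activity observed for 90 min.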

[20] = biological target: T1, Metabotropic glutamate receptor 4; experiment: Inhibitory constant against cloned rat Metabotropic glutamate receptor 4 expressed in Chinese Hamster Ovary (CHO) cells; format: cell-based; procedure, shortened: as §6
[21] = biological target: Metabotropic glutamate receptor 1 (Rattus norvegicus, UniProt P23385); experiment: Inhibitory constant against cloned rat Metabotropic glutamate receptor 1 expressed in Chinese Hamster Ovary (CHO) cells; format: cell-based; procedure, shortened: as §6
Mus musculus [22] = experiment: In vivo anticonvulsant activity determined as ip dose that blocked NMDA-induced tonic seizures induced in DBA/2 mice; format: functional
[23] = biological target: T3, Metabotropic glutamate receptor 5 (Rattus norvegicus, UniProt P31424); experiment: Inhibitory constant against cloned rat Metabotropic glutamate receptor 5 expressed in Chinese Hamster Ovary (CHO) cells; format: cell-based; procedure, shortened: as §6
[24] = biological target: T3, Metabotropic glutamate receptor 5; experiment: Activity tested at cloned rat Metabotropic glutamate receptor 5 expressed in Chinese Hamster Ovary (CHO) cells; format: functional, cell-based
Procedure, shortened: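 Rat mGluR5a splice variant expressed in a CHO cell line. Compounds were tested for agonist and antagonist action at this receptor.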

Mus musculus [25] = experiment: In vivo anticonvulsant activity determined as ip dose that blocked 3,5-DHPG induced clonic seizures induced in DBA/2 mice; format: functional; procedure, shortened: as §7
Mus musculus [26] = experiment: In vivo anticonvulsant activity determined as ip dose that blocked 3,5-DHPG induced tonic seizures induced in DBA/2 mice after; format: functional; procedure, shortened: as §7
Mus musculus [27] = experiment: In vivo anticonvulsant activity determined as ip dose that blocked NMDA-induced tonic seizures induced in DBA/2 mice after ip administration; format: functional
[28] = biological target: T2, Glutamate receptor ionotropic, AMPA; experiment: In vitro binding affinity for rat cortical membrane Ionotropic glutamate receptor AMPA determined using [3H]AMPA as radioligand
[29] = biological target: Metabotropic glutamate receptor 2 (Rattus norvegicus) (UniProt P31421); experiment: Activity tested at cloned rat mGluR2 receptor expressed in Chinese Hamster Ovary (CHO) cells at 1 mM concentration; format: functional, cell-based
Procedure, shortened: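 Cloned rat mGluR2 in CHO cells; test compound at 1 mM, also checked for inhibition of the response to 30 μM Glu.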

Rattus norvegicus [30] = species on record: Rattus norvegicus; experiment: Antagonist activity against responses induced by 10 uM NMDA tested in rat cortical slice model; format: functional
Procedure, shortened: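 Rat cortical slices; antagonism of responses induced by 10 μM NMDA, agonist applied for a further 90 s; IC50 derived.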

Rattus norvegicus [31] = species on record: Rattus norvegicus; experiment: Percent inhibition of the response induced by 5 uM of AMPA at a concentration of 1 mM in rat; format: functional
Mus musculus [32] = experiment: In vivo anticonvulsant activity determined as ip dose that blocked NMDA-induced clonic seizures induced in DBA/2 mice; format: functional
Mus musculus [33] = experiment: In vivo anticonvulsant activity determined as potency that blocked tonic seizures induced in DBA/2 mice by audiogenic stimuli; format: functional
Mus musculus [34] = experiment: In vivo anticonvulsant activity determined as potency that blocked clonic seizures induced in DBA/2 mice by audiogenic stimuli; format: functional
Mus musculus [35] = experiment: In vivo anticonvulsant activity determined as potency that blocked NMDA-induced tonic seizures induced in DBA/2 mice; format: functional
Mus musculus [36] = experiment: In vivo anticonvulsant activity determined as potency that blocked NMDA-induced clonic seizures induced in DBA/2 mice; format: functional
Mus musculus [37] = experiment: In vivo anticonvulsant activity determined as potency that blocked tonic seizures induced by audiogenic stimuli in DBA/2 mice after pretreatment with D-serine; format: functional; procedure, shortened: as §5
Mus musculus [38] = experiment: In vivo anticonvulsant activity determined as potency that blocked clonic seizures induced by audiogenic stimuli in DBA/2 mice after pretreatment with D-serine; format: functional; procedure, shortened: as §5

T1 sequence (P31423 whole entry): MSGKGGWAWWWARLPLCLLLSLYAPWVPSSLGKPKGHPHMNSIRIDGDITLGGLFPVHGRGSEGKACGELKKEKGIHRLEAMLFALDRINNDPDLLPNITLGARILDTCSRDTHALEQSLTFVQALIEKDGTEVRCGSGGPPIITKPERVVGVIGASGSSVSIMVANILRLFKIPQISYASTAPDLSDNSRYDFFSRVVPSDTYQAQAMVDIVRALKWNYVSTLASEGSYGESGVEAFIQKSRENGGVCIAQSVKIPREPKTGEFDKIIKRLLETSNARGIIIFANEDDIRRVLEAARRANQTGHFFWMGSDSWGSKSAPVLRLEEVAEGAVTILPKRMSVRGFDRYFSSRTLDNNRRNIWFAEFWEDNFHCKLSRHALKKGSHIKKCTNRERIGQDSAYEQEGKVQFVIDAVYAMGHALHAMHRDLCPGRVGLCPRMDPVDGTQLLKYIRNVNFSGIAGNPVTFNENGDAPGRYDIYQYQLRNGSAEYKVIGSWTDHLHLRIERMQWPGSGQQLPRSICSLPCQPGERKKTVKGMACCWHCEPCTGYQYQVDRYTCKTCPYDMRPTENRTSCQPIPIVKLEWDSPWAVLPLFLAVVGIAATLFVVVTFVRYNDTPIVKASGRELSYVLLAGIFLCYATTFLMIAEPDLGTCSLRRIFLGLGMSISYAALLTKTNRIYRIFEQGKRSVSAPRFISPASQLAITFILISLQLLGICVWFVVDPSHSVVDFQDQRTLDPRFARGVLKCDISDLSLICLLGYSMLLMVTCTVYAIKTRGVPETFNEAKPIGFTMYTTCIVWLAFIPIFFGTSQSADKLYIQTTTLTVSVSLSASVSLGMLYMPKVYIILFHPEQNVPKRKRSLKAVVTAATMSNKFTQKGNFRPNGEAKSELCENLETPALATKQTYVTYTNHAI
T3 sequence (P31424 whole entry): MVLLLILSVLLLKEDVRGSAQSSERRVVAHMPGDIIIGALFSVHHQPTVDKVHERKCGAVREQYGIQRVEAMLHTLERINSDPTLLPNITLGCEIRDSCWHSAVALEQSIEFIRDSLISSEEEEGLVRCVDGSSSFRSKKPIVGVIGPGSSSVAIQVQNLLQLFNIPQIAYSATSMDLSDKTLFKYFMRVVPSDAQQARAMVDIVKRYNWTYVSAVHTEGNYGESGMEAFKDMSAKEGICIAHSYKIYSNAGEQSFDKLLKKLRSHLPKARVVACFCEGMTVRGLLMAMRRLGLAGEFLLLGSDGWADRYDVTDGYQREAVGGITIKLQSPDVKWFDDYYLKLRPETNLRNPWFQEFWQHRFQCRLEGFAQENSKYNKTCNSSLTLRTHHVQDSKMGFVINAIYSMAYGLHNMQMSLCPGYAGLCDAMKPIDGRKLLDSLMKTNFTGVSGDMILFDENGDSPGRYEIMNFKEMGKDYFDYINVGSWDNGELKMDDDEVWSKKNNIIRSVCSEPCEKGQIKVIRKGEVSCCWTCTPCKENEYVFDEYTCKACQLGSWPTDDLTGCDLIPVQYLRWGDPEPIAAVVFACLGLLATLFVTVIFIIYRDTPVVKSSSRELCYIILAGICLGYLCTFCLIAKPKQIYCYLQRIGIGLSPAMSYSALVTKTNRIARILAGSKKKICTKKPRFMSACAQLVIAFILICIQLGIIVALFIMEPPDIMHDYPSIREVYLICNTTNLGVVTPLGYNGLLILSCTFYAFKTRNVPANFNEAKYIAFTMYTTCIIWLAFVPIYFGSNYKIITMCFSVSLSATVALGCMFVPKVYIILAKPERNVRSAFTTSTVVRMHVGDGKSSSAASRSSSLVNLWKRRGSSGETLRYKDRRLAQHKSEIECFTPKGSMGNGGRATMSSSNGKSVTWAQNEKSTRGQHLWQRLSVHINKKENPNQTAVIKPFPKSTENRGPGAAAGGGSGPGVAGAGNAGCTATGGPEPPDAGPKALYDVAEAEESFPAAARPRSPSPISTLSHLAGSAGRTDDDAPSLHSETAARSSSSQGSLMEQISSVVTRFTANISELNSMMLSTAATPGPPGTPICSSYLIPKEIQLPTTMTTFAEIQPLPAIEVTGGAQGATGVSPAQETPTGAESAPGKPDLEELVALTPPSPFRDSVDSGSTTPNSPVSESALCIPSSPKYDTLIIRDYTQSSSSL
Sequence of Metabotropic glutamate receptor 2 (P31421 whole entry): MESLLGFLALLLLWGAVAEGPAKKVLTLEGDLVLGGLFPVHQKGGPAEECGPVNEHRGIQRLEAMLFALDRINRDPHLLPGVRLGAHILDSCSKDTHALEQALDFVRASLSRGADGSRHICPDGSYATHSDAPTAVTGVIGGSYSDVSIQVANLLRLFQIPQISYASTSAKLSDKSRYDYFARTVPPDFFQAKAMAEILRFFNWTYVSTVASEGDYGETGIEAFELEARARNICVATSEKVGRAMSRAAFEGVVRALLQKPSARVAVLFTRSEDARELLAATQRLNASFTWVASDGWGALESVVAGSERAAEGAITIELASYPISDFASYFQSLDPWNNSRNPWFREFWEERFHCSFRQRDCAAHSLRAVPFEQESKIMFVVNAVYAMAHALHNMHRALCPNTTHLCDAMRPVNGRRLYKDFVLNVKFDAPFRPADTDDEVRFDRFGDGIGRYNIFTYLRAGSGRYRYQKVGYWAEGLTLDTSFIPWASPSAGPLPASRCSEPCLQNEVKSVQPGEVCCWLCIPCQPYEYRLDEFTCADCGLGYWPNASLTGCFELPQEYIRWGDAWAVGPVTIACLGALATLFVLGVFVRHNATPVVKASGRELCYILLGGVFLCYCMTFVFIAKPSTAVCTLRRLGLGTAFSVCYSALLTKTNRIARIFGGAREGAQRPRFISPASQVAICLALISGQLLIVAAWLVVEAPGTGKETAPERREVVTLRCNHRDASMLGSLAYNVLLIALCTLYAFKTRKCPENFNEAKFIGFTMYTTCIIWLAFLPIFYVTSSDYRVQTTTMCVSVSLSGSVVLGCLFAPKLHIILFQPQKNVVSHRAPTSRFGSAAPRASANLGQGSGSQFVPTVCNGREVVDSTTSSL
Sequence of Metabotropic glutamate receptor 1 (P23385 whole entry): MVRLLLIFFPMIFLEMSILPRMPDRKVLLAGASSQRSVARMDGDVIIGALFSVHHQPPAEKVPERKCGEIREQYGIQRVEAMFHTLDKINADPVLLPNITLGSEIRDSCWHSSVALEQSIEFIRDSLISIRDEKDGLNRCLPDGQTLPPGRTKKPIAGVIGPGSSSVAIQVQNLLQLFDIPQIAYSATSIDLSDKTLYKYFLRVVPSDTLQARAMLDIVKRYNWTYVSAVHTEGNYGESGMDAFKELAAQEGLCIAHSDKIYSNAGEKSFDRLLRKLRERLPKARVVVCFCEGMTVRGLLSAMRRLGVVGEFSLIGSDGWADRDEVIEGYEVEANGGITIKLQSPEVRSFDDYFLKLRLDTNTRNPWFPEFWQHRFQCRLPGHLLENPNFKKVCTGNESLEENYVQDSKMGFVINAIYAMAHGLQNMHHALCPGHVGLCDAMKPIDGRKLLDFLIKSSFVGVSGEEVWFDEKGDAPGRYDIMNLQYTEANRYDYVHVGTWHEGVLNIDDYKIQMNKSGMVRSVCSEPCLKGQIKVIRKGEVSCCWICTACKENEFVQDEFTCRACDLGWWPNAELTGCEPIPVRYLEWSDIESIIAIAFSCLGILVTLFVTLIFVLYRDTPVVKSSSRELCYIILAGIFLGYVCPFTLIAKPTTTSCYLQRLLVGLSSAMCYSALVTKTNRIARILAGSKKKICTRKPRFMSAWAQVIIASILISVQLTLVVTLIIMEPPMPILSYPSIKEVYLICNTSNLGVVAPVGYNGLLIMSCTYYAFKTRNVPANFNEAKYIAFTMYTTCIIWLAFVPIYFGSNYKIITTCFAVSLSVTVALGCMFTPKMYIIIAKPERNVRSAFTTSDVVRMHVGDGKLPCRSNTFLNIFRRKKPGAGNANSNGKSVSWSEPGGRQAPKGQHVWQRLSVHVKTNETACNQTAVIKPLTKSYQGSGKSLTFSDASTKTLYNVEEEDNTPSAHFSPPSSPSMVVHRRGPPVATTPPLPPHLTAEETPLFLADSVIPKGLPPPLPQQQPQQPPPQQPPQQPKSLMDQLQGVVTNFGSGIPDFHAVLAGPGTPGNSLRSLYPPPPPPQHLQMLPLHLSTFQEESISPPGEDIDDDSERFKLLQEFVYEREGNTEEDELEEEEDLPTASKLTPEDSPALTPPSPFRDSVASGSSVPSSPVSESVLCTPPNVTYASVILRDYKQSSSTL
Sequence of Metabotropic glutamate receptor 2 (Rattus norvegicus) (P31421 19-872 limits assumed): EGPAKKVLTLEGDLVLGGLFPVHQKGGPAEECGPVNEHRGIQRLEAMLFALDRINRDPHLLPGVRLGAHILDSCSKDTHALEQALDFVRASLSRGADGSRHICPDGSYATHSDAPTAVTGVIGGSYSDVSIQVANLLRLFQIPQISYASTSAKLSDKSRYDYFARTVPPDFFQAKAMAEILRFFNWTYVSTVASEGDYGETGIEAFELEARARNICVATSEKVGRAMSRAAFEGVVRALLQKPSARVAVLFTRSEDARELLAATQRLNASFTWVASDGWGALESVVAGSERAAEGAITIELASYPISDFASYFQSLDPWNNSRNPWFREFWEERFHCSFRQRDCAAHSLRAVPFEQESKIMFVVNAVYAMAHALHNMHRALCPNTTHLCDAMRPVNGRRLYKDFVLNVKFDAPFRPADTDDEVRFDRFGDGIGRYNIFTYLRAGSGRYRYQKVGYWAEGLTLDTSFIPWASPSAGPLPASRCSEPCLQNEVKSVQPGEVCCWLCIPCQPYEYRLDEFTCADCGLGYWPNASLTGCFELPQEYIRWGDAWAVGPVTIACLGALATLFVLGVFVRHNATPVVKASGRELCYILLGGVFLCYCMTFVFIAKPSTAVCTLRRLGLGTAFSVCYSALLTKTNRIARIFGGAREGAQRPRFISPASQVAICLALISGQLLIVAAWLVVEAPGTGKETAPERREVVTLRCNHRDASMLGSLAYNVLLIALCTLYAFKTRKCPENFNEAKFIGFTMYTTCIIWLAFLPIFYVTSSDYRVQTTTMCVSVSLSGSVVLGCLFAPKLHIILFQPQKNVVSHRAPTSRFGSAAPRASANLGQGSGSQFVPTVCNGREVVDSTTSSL

O=C(O)c1cc(O)c2c(Cl)cc(Cl)cc2n1
ED50 (Mus musculus [1]): 14 µmol/kg | ED50 (Mus musculus [2]): 11 µmol/kg | ED50 (Mus musculus [3]): 22 µmol/kg | ED50 (Mus musculus [4]): 12 µmol/kg | ED50 (Mus musculus [5]): 2.2 µmol/kg | ED50 (Mus musculus [6]): 8.5 µmol/kg | ED50 (Mus musculus [7]): 26 µmol/kg | ED50 (Mus musculus [8]): 2.4 µmol/kg

N[C@@H](CCCP(=O)(O)O)C(=O)O
IC50 (Glutamate NMDA receptor): 29 µM

N[C@H](CCCP(=O)(O)O)C(=O)O
IC50 (Glutamate NMDA receptor): 0.88 µM

N[C@]1(C(=O)O)C[C@@H]2ON=C(C(=O)O)[C@@H]2C1 (racemic)
IC50 (Rattus norvegicus [9]): > 1000 µM | ED50 (Mus musculus [10]): 25 µmol/kg | EC50 (Rattus norvegicus [11]): > 1000 µM | ED50 (Mus musculus [12]): 24 µmol/kg | ED50 (Mus musculus [13]): 41 µmol/kg | IC50 (Glutamate NMDA receptor): > 100 µM | ED50 (Mus musculus [14]): 42 µmol/kg | EC50 [15]: > 1000 µM | EC50 [16]: 16 µM | IC50 [17]: > 100 µM | IC50 [18]: > 100 µM | ED50 (Mus musculus [19]): 84 µmol/kg | Ki [20]: > 1000 µM | Ki [21]: 27 µM | ED50 (Mus musculus [22]): 91 µmol/kg | Ki [23]: 440 µM

N[C@@]1(C(=O)O)CC[C@@H](C(=O)O)C1 (racemic)
EC50 [15]: 800 µM | EC50 [24]: 23 µM | EC50 [16]: 2 µM

N[C@@]1(C(=O)O)C[C@@H]2ON=C(C(=O)O)[C@@H]2C1 (racemic)
ED50 (Mus musculus [10]): 22 µmol/kg | EC50 (Rattus norvegicus [11]): > 1000 µM | ED50 (Mus musculus [25]): 70 µmol/kg | ED50 (Mus musculus [12]): 27 µmol/kg | ED50 (Mus musculus [13]): 33 µmol/kg | IC50 (Glutamate NMDA receptor): 0.49 µM | ED50 (Mus musculus [14]): 28 µmol/kg | ED50 (Mus musculus [26]): 45 µmol/kg | EC50 [15]: > 1000 µM | ED50 (Mus musculus [27]): 39 µmol/kg | IC50 [28]: > 100 µM | Activation [29]: 36% | IC50 [18]: > 100 µM | IC50 (Rattus norvegicus [30]): 14 µM | Ki [20]: > 1000 µM | Inhibition (Rattus norvegicus [31]): 32% | ED50 (Mus musculus [32]): 54 µmol/kg | Ki [21]: 94 µM | Ki [23]: 640 µM

CC(C)OC(=O)Nc1cccc(Cl)c1 [CHLORPROPHAM]
ED50 (Mus musculus [1]): 8.7 µmol/kg | ED50 (Mus musculus [2]): 6.9 µmol/kg | ED50 (Mus musculus [3]): 22 µmol/kg | ED50 (Mus musculus [4]): 5.2 µmol/kg | ED50 (Mus musculus [5]): 2.6 µmol/kg | ED50 (Mus musculus [6]): 2.8 µmol/kg | ED50 (Mus musculus [7]): 41 µmol/kg | ED50 (Mus musculus [8]): 5.6 µmol/kg

NC(=O)OCC(COC(N)=O)c1ccccc1 [FELBAMATE]
ED50 (Mus musculus [33]): 97 µmol/kg | ED50 (Mus musculus [34]): 204 µmol/kg | ED50 (Mus musculus [35]): 51 µmol/kg | ED50 (Mus musculus [36]): 122 µmol/kg | ED50 (Mus musculus [37]): 328 µmol/kg | ED50 (Mus musculus [38]): 674 µmol/kg

O=C(O)[C@H]1CN(C/C=C/P(=O)(O)O)CCN1 [MIDAFOTEL]
ED50 (Mus musculus [10]): 0.79 µmol/kg | ED50 (Mus musculus [25]): 8.6 µmol/kg | ED50 (Mus musculus [12]): 1.2 µmol/kg | ED50 (Mus musculus [13]): 2.5 µmol/kg | IC50 (Glutamate NMDA receptor): 0.04 µM | ED50 (Mus musculus [14]): 1.8 µmol/kg | ED50 (Mus musculus [26]): 6.8 µmol/kg | ED50 (Mus musculus [27]): 11 µmol/kg | ED50 (Mus musculus [32]): 17 µmol/kg

O=C1NC(=O)C(c2ccccc2)(c2ccccc2)N1 [PHENYTOIN]
ED50 (Mus musculus [33]): 7.3 µmol/kg | ED50 (Mus musculus [34]): 9.1 µmol/kg | ED50 (Mus musculus [35]): 2.2 µmol/kg | ED50 (Mus musculus [36]): 31 µmol/kg | ED50 (Mus musculus [37]): 8.7 µmol/kg | ED50 (Mus musculus [38]): 11 µmol/kg

CCCC(CCC)C(=O)O [VALPROIC ACID]
ED50 (Mus musculus [33]): 187 µmol/kg | ED50 (Mus musculus [34]): 258 µmol/kg | ED50 (Mus musculus [35]): 498 µmol/kg | ED50 (Mus musculus [36]): 878 µmol/kg | ED50 (Mus musculus [37]): 205 µmol/kg | ED50 (Mus musculus [38]): 275 µmol/kg
